Measured values: ChEMBL document CHEMBL1148136, “Induction of quinone reductase by withanolides” (J Nat Prod, 2002)

Key:
[1] = Chemoprevention index, ratio of IC50 for mouse Hepa-1c1c7 cells to drug level required to induce 4-fold increase in quinone reductase activity in mouse Hepa-1c1c7 cells; assay type: functional
Outline: (§1)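 Hepa 1c1c7 cells seeded at 4000 cells/mL, grown 24 h at 37 °C under CO2, then medium changed. Compounds added in 10% DMSO, serially diluted over 0.15-20 µg/mL, and incubated a further 48 h. QR measured as NADPH-dependent, menadiol-mediated MTT reduction to formazan. Protein by crystal violet at 595 nm in duplicate plates. Specific activity expressed relative to solvent control. CD = concentration giving 2-fold activity, CQ = 4-fold. CI = IC50/CD or IC50/CQ.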

[2] = Chemoprevention index, ratio of IC50 for mouse Hepa-1c1c7 cells to drug level required to double specific quinone reductase activity in mouse Hepa-1c1c7 cells; assay type: functional; outline: as §1
[3] = Growth inhibition of mouse Hepa-1c1c7 cells by crystal violet staining; assay type: cell-based; settings: for IC50: Mus musculus, Hepa-1c1c7; for Activity: mouse, hepa-1c1c7
Outline: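 Hepa 1c1c7 cells seeded at 4000 cells/mL and grown 24 h at 37 °C, then medium changed. Compounds added in 10% DMSO, serially diluted over 0.15-20 µg/mL, and exposed 48 h. Viability read by crystal violet staining at 595 nm. IC50 taken as the half-maximal inhibitory concentration of cell viability.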

SMILES: CC(=O)O[C@H]1C=CC(=O)[C@]2(C)[C@H]3CC[C@]45C(O)O[C@@](C)([C@H]6C[C@H](C)[C@@H](C)C(=O)O6)[C@H]4CC[C@H]5[C@@H]3C[C@H]3O[C@]132 (stereo partly specified)
- Ratio [1]: >1.4
- Ratio [2]: >1.4
- IC50 [3]: 0.39 µM

SMILES: CC(=O)O[C@H]1C=CC(=O)[C@@]2(C)C1=C[C@H](OC(C)=O)[C@@H]1[C@@H]2CC[C@]2(C)[C@@H]([C@@](C)(O)[C@H]3CC(C)=C(C)C(=O)O3)CC[C@@H]12
- Ratio [2]: >3
- IC50 [3]: 0.81 µM

SMILES: CC(=O)O[C@@H]1[C@H]2[C@@H]3CC[C@H]([C@@](C)(O)[C@H]4CC(C)=C(C)C(=O)O4)[C@@]3(C)CC[C@@H]2[C@@]2(C)C(=O)C=C[C@H](OC(C)=O)[C@]23O[C@H]13
- Ratio [2]: 1.3
- IC50 [3]: 0.33 µM

SMILES: CC(=O)O[C@H]1C=CC(=O)[C@]2(C)[C@H]3CC[C@]45C(=O)O[C@@](C)([C@H]6C[C@H](C)[C@@H](C)C(=O)O6)[C@H]4CC[C@H]5[C@@H]3C[C@H]3O[C@]132
- Ratio [1]: >1.5
- Ratio [2]: >1.5
- IC50 [3]: 0.42 µM

SMILES: CC1=C(C)C(=O)O[C@@H]([C@](C)(O)[C@H]2CC[C@H]3[C@@H]4[C@@H](O)C=C5[C@@H](O)C=CC(=O)[C@]5(C)[C@H]4CC[C@]23C)C1
- Ratio [1]: 0.62
- Ratio [2]: 3.5
- IC50 [3]: 1.66 µM

SMILES: CC(=O)C1=CC[C@H]2[C@@H]3[C@@H]4O[C@@H]4[C@@]4(O)CC=CC(=O)[C@]4(C)[C@H]3CC[C@]12C
- Ratio [2]: >1.7
- IC50 [3]: > 58.4 µM

SMILES: CC1=C(C)C(=O)O[C@@H]([C@@H](C)[C@H]2[C@@H](O)C[C@H]3[C@@H]4C[C@H]5O[C@]56[C@@H](O)C=CC(=O)[C@]6(C)[C@H]4CC[C@]23C)C1
- Ratio [1]: 1.3
- Ratio [2]: >2.1
- IC50 [3]: 0.66 µM

SMILES: CC1=C(C)C(=O)O[C@@H]([C@](C)(O)[C@H]2CC[C@H]3[C@@H]4C[C@H]5O[C@]56[C@@H](O)C=CC(=O)[C@]6(C)[C@H]4CC[C@]23CO)C1
- Ratio [1]: 3.5
- Ratio [2]: 7.2
- IC50 [3]: 1.93 µM

SMILES: CC1=C(C)C(=O)O[C@@H]([C@](C)(O)[C@H]2CC[C@H]3[C@@H]4[C@@H](O)[C@H]5O[C@]56[C@@H](O)C=CC(=O)[C@]6(C)[C@H]4CC[C@]23C)C1
- Ratio [2]: 2.5
- IC50 [3]: 1.27 µM

SMILES: CC(=O)O[C@H]1C=CC(=O)[C@]2(C)[C@H]3CC[C@]45C(=O)O[C@@](C)([C@H]6CC(C)=C(C)C(=O)O6)[C@H]4CC[C@H]5[C@@H]3C[C@H]3O[C@]132
- Ratio [1]: >2
- Ratio [2]: >2
- IC50 [3]: 0.57 µM

SMILES: CC(=O)O[C@@H]1O[C@@](C)([C@H]2CC(C)=C(C)C(=O)O2)[C@H]2CC[C@H]3[C@@H]4CC=C5[C@@H](OC(C)=O)C=CC(=O)[C@]5(C)[C@H]4CC[C@]123
- IC50 [3]: 5.1 µM

SMILES: C[C@H]1C[C@H]([C@](C)(O)[C@H]2CC[C@H]3[C@@H]4C[C@H]5O[C@]56[C@@H](O)C=CC(=O)[C@]6(C)[C@H]4CC[C@]23C)OC(=O)[C@@H]1C
- Ratio [1]: 1.4
- Ratio [2]: 7.8
- IC50 [3]: 5.5 µM

SMILES: CC1=C(C)C(=O)O[C@@H](/C(C)=C2\[C@@H](O)C[C@H]3[C@@H]4[C@@H]5O[C@@H]5[C@@]5(O)CC=CC(=O)[C@]5(C)[C@H]4CC[C@]23C)C1 [EXODECONOLIDE A]
- Ratio [2]: >2.7
- IC50 [3]: > 42.7 µM

SMILES: CC1=C(C)C(=O)O[C@@H](/C(C)=C2\[C@H](O)C[C@H]3[C@@H]4[C@@H]5O[C@@H]5[C@@]5(O)CC=CC(=O)[C@]5(C)[C@H]4CC[C@]23C)C1 [EXODECONOLIDE B]
- Ratio [2]: >2.6
- IC50 [3]: > 42.7 µM

SMILES: CC1=C(C)[C@]2(OC1=O)C(=O)C(C)=C1CC[C@H]3[C@@H]4C[C@H]5O[C@]56CC=CC(=O)[C@]6(C)[C@H]4C[C@@]2(O)[C@]13C [JABOROSALACTONE 1]
- Ratio [1]: 6.3
- Ratio [2]: 28.9
- IC50 [3]: 8.08 µM

SMILES: CC1=C(C)[C@]2(OC1=O)[C@H](O)[C@@H](C)[C@]1(O)CC[C@H]3[C@@H]4C[C@@H](O)[C@@]5(Cl)CC=CC(=O)[C@]5(C)[C@H]4C[C@@]2(O)[C@@]31C [JABOROSALACTONE 10]
- Ratio [2]: >5.2
- IC50 [3]: > 38 µM

SMILES: CO[C@]12CC=CC(=O)[C@]1(C)[C@H]1C[C@@]3(O)[C@@]4(C)[C@@H](CC[C@@]4(O)[C@H](C)[C@@H](O)[C@]34OC(=O)C(C)=C4C)[C@@H]1C[C@H]2O [JABOROSALACTONE 12]
- Ratio [2]: >4.2
- IC50 [3]: > 39 µM

SMILES: CC1=C(CO)C(=O)O[C@@H]([C@@H](C)[C@H]2CC[C@H]3[C@@H]4C[C@H]5O[C@]56CC=CC(=O)[C@]6(C)[C@H]4CC[C@]23C)C1 [JABOROSALACTONE A]
- Ratio [1]: 2.7
- Ratio [2]: 6.3
- IC50 [3]: 1.83 µM

SMILES: CC1=C(CO)C(=O)O[C@@H]([C@@H](C)[C@H]2CC[C@H]3[C@@H]4C[C@@H](O)[C@@]5(O)CC=CC(=O)[C@]5(C)[C@H]4CC[C@]23C)C1 [JABOROSALACTONE D]
- Ratio [2]: >1.7
- IC50 [3]: > 42.3 µM

SMILES: CC1=C(C)C(=O)O[C@@H]([C@@H](C)[C@@]2(O)CC[C@H]3[C@@H]4C[C@H]5O[C@]56CC=CC(=O)[C@]6(CO)[C@H]4CC[C@@]32C)C1 [JABOROSALACTONE L]
- Activity [3]: Not Active

SMILES: CC1=C(C)C(=O)O[C@@H]([C@@H](C)[C@@]2(O)CC[C@H]3[C@@H]4C[C@H]5O[C@]56CCCC(=O)[C@]6(CO)[C@H]4CC[C@@]32C)C1 [JABOROSALACTONE O]
- Ratio [2]: >27.8
- IC50 [3]: > 42.3 µM

SMILES: CC1=C(C)C(=O)O[C@@H]([C@@H]2CO[C@@]3(O)C[C@H]4[C@@H](C[C@@H](O)[C@@]5(O)CC=CC(=O)[C@]45C)[C@@H]4CC[C@]2(O)[C@]43C)C1 [JABOROSALACTONE S]
- IC50 [3]: > 39.8 µM

SMILES: C[C@@H](c1ccc2c(c1)CC[C@H]1[C@H]2C[C@@H]2O[C@@]23CC=CC(=O)[C@]13C)[C@@H]1C[C@@H]2O[C@@H]2[C@H](O)O1 [SALPICHROLIDE A]
- Ratio [2]: >4
- IC50 [3]: > 42.9 µM

SMILES: C[C@@H](c1cc(O)c2c(c1)CC[C@H]1[C@H]2C[C@@H]2O[C@@]23CC=CC(=O)[C@]13C)[C@@H]1C[C@@H]2O[C@@H]2[C@H](O)O1 [SALPICHROLIDE G]
- Ratio [2]: >3.7
- IC50 [3]: > 42.9 µM

SMILES: C[S+]([O-])CCCCN=C=S (stereo unspecified) [SULFORAPHANE]
- Ratio [1]: 1.1
- Ratio [2]: 23.9

SMILES: CC1=C(C)C(=O)O[C@@H]([C@@H](C)[C@H]2CC[C@H]3[C@@H]4[C@@H]5O[C@@H]5[C@@]5(O)CC=CC(=O)[C@]5(C)[C@H]4C[C@H](O)[C@]23C)C1 [WITHAFEROXOLIDE]
- Ratio [2]: >2.9
- IC50 [3]: > 42.5 µM

SMILES: CC1=C(C)C(=O)O[C@@H]([C@](C)(O)[C@H]2CC[C@H]3[C@@H]4[C@@H]5O[C@@H]5[C@@]5(O)CC=CC(=O)[C@]5(C)[C@H]4CC[C@]23C)C1 [WITHANOLIDE A]
- IC50 [3]: > 42.5 µM

SMILES: CC1=C(C)C(=O)O[C@@H]([C@@H](C)[C@@]2(O)CC[C@H]3[C@@H]4[C@@H]5O[C@@H]5[C@@]5(O)CC=CC(=O)[C@]5(C)[C@H]4CC[C@@]32C)C1 [WITHANONE]
- Activity [3]: Not Active

SMILES: CC1=C(C)C(=O)O[C@@H]([C@]2(C)OC(O)[C@]34CC[C@H]5[C@@H](C[C@H]6O[C@]67[C@@H](O)C=CC(=O)[C@]57C)[C@@H]3CC[C@H]24)C1 (stereo partly specified) [WITHAPHYSALIN F]
- IC50 [3]: 4.15 µM

SMILES: CC1=C(C)C(=O)O[C@@H]([C@]2(C)OC(O)[C@]34CC[C@H]5[C@@H](CC=C6[C@@H](O)C=CC(=O)[C@@]65C)[C@@H]3CC[C@H]24)C1 (stereo partly specified) [WITHAPHYSALIN G]
- Ratio [2]: 19.3
- IC50 [3]: 9.83 µM

SMILES: CO[C@@H]1O[C@@](C)([C@H]2CC(C)=C(C)C(=O)O2)[C@H]2CC[C@H]3[C@@H]4CC=C5[C@@H](O)C=CC(=O)[C@]5(C)[C@H]4CC[C@]123 [WITHAPHYSALIN H]
- Ratio [2]: 10
- IC50 [3]: 5.21 µM

SMILES: CO[C@H]1O[C@@](C)([C@H]2CC(C)=C(C)C(=O)O2)[C@H]2CC[C@H]3[C@@H]4CC=C5[C@@H](O)C=CC(=O)[C@]5(C)[C@H]4CC[C@]123 [WITHAPHYSALIN I]
- Ratio [2]: 5.1
- IC50 [3]: 5.27 µM

SMILES: CC1=C(C)C(=O)O[C@@H]([C@]2(C)OC(=O)[C@]34CC[C@H]5[C@@H](CC=C6[C@@H](O)C=CC(=O)[C@@]65C)[C@@H]3CC[C@H]24)C1 [WITHAPHYSALIN J]
- Ratio [2]: 28.1
- IC50 [3]: 11 µM

SMILES: CO[C@@H]1O[C@@](C)([C@H]2CC(C)=C(C)C(=O)O2)[C@H]2CC[C@H]3[C@@H]4CC=C5C(=O)C=CC(=O)[C@]5(C)[C@H]4CC[C@]123 [WITHAPHYSALIN K]
- IC50 [3]: 7.29 µM

SMILES: CO[C@H]1O[C@@](C)([C@H]2CC(C)=C(C)C(=O)O2)[C@H]2CC[C@H]3[C@@H]4CC=C5C(=O)C=CC(=O)[C@]5(C)[C@H]4CC[C@]123 [WITHAPHYSALIN L]
- IC50 [3]: 0.65 µM
